In the library only some 3.5% were active in any assay of this set; here they are far more common.
MEKK3 PB1 HTS: MEKK3-MEK5 PB1 interaction, increase or decrease; Q99759; bead-based flow cytometry, Alexa488-MEK5 binding to MEKK3; actives lie on both sides; 0 = blocked by unlabeled MEK5, 100 = vehicle; binding response (% of control), % at 10 µM; 290,000 compounds, 1.4% hits; AID 1529;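 active = binding response more than 3 SD above or below the average of its plate-row segment, actives on both sides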;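 note: Alexa488 bead fluorescence after subtracting the streptavidin-only scavenger bead signal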
Target sequence (Q99759 whole entry, looked up): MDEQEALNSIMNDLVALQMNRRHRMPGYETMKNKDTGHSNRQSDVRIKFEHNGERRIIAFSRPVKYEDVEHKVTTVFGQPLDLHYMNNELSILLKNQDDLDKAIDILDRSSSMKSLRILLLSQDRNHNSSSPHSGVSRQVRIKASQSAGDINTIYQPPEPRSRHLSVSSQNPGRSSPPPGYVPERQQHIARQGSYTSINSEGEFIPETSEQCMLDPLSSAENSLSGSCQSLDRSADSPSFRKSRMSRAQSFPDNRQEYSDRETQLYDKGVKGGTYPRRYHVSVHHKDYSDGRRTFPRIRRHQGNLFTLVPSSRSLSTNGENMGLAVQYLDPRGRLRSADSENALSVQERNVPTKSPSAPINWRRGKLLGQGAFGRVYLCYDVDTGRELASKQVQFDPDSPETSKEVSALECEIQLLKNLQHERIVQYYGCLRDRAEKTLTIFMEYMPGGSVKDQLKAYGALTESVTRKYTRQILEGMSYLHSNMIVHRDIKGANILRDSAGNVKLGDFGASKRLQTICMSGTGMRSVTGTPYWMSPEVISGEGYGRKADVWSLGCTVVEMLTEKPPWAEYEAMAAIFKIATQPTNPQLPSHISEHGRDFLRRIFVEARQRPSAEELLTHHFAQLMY
ABCG2 block: human ABCG2 inhibition, ABCB1 as counter-screen. IgMXP3 cells, JC-1 efflux, flow cytometry. inhibition, % at 6.6 µM. 190,000 compounds, 0.1% hits. AID 1325;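 active = inhibition above 80%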;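 note: 0% = DMSO and 100% = nicardipine control wells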
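Measure – % inhibition of efflux relative to nicardipine and DMSO · Test system – ABCG2 IgMXP3 and barcoded ABCB1 CCRF-Adr cell mix · Control set – nicardipine as high control, DMSO as low control · Compound – one concentration, 6.6 µM final · Signal – flow cytometry of retained JC-1 fluorescence · Timing – 10 min exposure at 25 °C with rotation, no wash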
ABCB1 inh: human ABCB1 inhibition, ABCG2 as counter-screen; CCRF-Adr cells, JC-1 efflux, flow cytometry; AID 1326; 190,000 compounds, 0.067% hits; inhibition, % at 6.6 µM; P08183; in the data active = inhibition above about 40%;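 note: 0% = vehicle and 100% = reference inhibitor; higher value means more JC-1 retained so stronger ABCB1 efflux block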
WT yeast gro inh: growth inhibition of WT yeast, mitochondrial fusion screen | 190,000 compounds, 2.1% hits | AID 1362 | mitochondrial fusion phenotypic screen, WT strain | inhibition, % at 10 µM; in the data active = inhibition above about 58%; tested in S. cerevisiae
MEKK2 mut-MEK5: signal of MEK5 binding to mutant human MEKK2 PB1 domain; bead flow cytometry, Alexa488-MEK5 binding to MEKK2 mutant; percent response, % at 10 µM; 290,000 compounds, 0.35% hits; AID 1530; in the data active = percent response above about 24%, passing the limit was not always enough
MEKK2 WT-MEK5: raises or lowers MEK5 binding to wildtype human MEKK2 PB1 domain; Q9Y2U5; bead flow cytometry, Alexa488-MEK5 binding to MEKK2 WT; actives lie on both sides; binding response (% of control), % at 10 µM; 290,000 compounds, 1.1% hits; AID 1531; in the data active = binding response below about 67% or above about 130%
MEKK2wt confirm: raises or lowers MEK5 binding to wildtype human MEKK2, retest; bead flow cytometry, Alexa488-MEK5 binding to MEKK2 WT; actives lie on both sides; binding response (% of control), % at 10 µM; AID 1892; 5,900 compounds, 2.4% hits; shares compounds with MEKK3 PB1 HTS; in the data active = binding response below about 16% or above about 210%; inactive = in between
MEKK2mut-MEK5: signal of MEK5 binding to mutant human MEKK2, retest. shares compounds with MEKK3 PB1 HTS. bead flow cytometry, Alexa488-MEK5 binding to MEKK2 mutant. percent response, % at 10 µM. 5,900 compounds, 2% hits. AID 1893; in the data active = percent response mostly above about 71%, no sharp cut-off; inactive = mostly below about 38%;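 note: higher means compound restores mutant binding toward wildtype level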
MEKK3 confirm: MEKK3-MEK5 PB1 inhibition, single concentration confirmation; shares compounds with MEKK3 PB1 HTS; bead flow cytometry, Alexa488-MEK5 binding to MEKK3; stronger effect = lower value; binding response (% of control), % at 10 µM; 5,900 compounds, 1.8% hits;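 active = binding response below 72% of control, or above a set upper limit, though filed actives all read lower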;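 note: 100% = DMSO only wells and 0% = binding blocked by excess unlabeled MEK5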
Active calls of the source: *; x = not tested or not shown; [ ] = dose if it differs, or a comment.

SMILES | MEKK3 PB1 HTS | ABCG2 block | ABCB1 inh | WT yeast gro inh | MEKK2 mut-MEK5 | MEKK2 WT-MEK5 | MEKK2wt confirm | MEKK2mut-MEK5 | MEKK3 confirm
CCN(CC)c1c2c(c(C#N)c3nc4ccccc4n13)CCC2 | 69*[inhibitor] | 0 | 0 | -8 | 1 | 105 | 103 | 6 | 103
Cc1ccc(-c2csc3nc4c5ccccc5c(NCCCN5CCOCC5)nn4c(=O)c23)cc1 | 103 | 7 | 3 | 75* | 15 | 145* | 175 | 34 | 105
CCOC(=O)c1sc(NC(=O)c2ccc(S(=O)(=O)N3CCCCC3)cc2)nc1-c1ccccc1 | 135* | 1 | 0 | -16 | 1 | 105 | 99 | -5 | 99
N#C/C(C(N)=O)=c1/ccc2c(c1)N1C3=C(CCCC3)CC3CCCCC31N=2 (stereo not drawn) | 81 | 4 | 1 | 30 | 2 | 96 | x | x | x
N=C1CCCN1CC(=O)c1ccc(Br)cc1 | 143* | -6 | 0 | -5 | 0 | 108 | 100 | -3 | 102
COc1cc(/C=N\Nc2nc3ccccc3[nH]2)cc(OC)c1OC | 106 | 2 | 0 | 48 | 4 | 112 | x | x | x
COc1cccc(CNC(=O)N2CCN(S(=O)(=O)c3ccc(C)cc3)CC2)c1 | 100 | x | x | x | -5 | 93 | x | x | x
N#Cc1ccccc1OCC(=O)OCC(=O)N1CCN(C(=O)c2ccco2)CC1 | 102 | 0 | 0 | -24 | -5 | 94 | x | x | x
COc1ccc(CNCC(O)(c2ccccc2)c2ccc(F)cc2)cc1 (stereo not drawn) | 107 | x | x | x | 5 | 115 | x | x | x
Cn1cccc1/C=N\NC(=O)Cc1ccc(Br)c2ccccc12 | 101 | 16 | 2 | 9 | 1 | 100 | x | x | x
Cc1c(C(=O)OC(C)C)sc(N)c1C(=O)OC(C)C | 131* | 6 | 0 | -13 | 0 | 104 | 102 | -2 | 102
COc1ccccc1NC(=O)C(C/C=C(\C)Cl)C(C)=O (stereo not drawn) | 79*[inhibitor] | 1 | 0 | 17 | -9 | 83 | 103 | -6 | 101
CC(C)C[C@@H](C(=O)NC1CCN(Cc2ccccc2)CC1)N1C(=O)N2CCc3c([nH]c4ccccc34)[C@@]2(C)C1=O | 108 | x | x | x | 20 | 142* | 135 | 26 | 109
COc1ccc(N(CC(C)C)S(=O)(=O)c2nnc(NC(=O)CC(C)C)s2)cc1 | 110 | x | x | x | 13 | 108 | x | x | x
CC(C)(C)C(=O)NC(=S)NCCc1ccccc1 | 1.0*[inhibitor] | -1 | 0 | -32 | -39 | 1.0*[inhibitor] | 102 | 0 | 105
COc1ccc(/C=C/c2cc(-c3ccc(C)cc3)o[n+]2C)cc1 | 109 | 3 | 0 | 58* | 18 | 155* | 112 | 9 | 95
O=C(Cn1cnc2c(nnn2Cc2ccc(Cl)cc2)c1=O)N1CCCc2ccccc21 | 69*[inhibitor] | 18 | 3 | -7 | -4 | 80 | 103 | 4 | 108
O=S(=O)(/C=C/c1ccccc1)c1ccccc1 | 126* | 2 | 1 | 5 | 4 | 99 | 101 | 3 | 102
O=C(Nc1ccccc1N1CCOCC1)c1cccc([N+](=O)[O-])c1 | 97 | 7 | 1 | -6 | -2 | 98 | x | x | x
Cc1oc(-c2ccccc2F)nc1CS(=O)(=O)CC(=O)NCCCN1CCc2ccccc2C1 | 113 | 1 | 0 | 13 | 21 | 149* | 132 | 11 | 105
O=C(c1cccc(Cl)c1)C1CCCN(C(=O)c2ccoc2)C1 (stereo not drawn) | 100 | 1 | 0 | -5 | 2 | 98 | x | x | x
CC(C)C(C)NC(=O)COC(=O)c1cccc(C(=O)OCC(=O)NC(C)C(C)C)n1 (stereo not drawn) | 98 | 4 | 0 | 8 | -10 | 87 | x | x | x
CCn1c(C)nc2cc(C(=O)NNC(=S)Nc3ccc(Cl)cc3)ccc21 | 25*[inhibitor] | x | x | x | -13 | 19*[inhibitor] | 97 | 5 | 101
O=C(CN1CCOCC1)N/N=C/c1cc2ccccc2nc1Cl | 101 | 4 | -1 | -8 | 6 | 100 | x | x | x
CCCCNCC(O)(c1ccc(Cl)cc1)c1ccc(Cl)cc1 | 119 | 3 | 4 | 19 | 21 | 146* | 105 | -6 | 84
SMILES | MEKK3 PB1 HTS | ABCG2 block | ABCB1 inh | WT yeast gro inh | MEKK2 mut-MEK5 | MEKK2 WT-MEK5 | MEKK2wt confirm | MEKK2mut-MEK5 | MEKK3 confirm
CCCOc1cccc(C(=O)NC(=S)Nc2ccc(N3CCN(C)CC3)cc2)c1 | 103 | 4 | 1 | 25 | 46 | 152* | 147 | 12 | 106
Cc1ccnc(NC(=O)C2(c3cccs3)CCOCC2)c1 | 145* | -4 | 1 | -34 | 0 | 107 | 1.0*[inhibitor] | -29 | 2.0*
Nc1nc2c(F)cccc2s1 | 133* | -3 | 0 | 9 | 0 | 102 | 102 | 1 | 99
CC(=O)N(CN1C(=O)c2ccccc2C1=O)c1ccc2c(c1)oc1ccccc12 | 115 | 17 | 2 | 7 | 32 | 125 | x | x | x
COc1ccc(NS(=O)(=O)c2cc(NC(=O)CCSc3ccccc3)ccc2OC)cc1 | 145* | 8 | 0 | 2 | -1 | 111 | 100 | 0 | 105
CCN1CCN(c2cc(C)c3cc(NC(=S)NCCCN4CCc5ccccc5C4)ccc3n2)CC1 | 117 | 2 | 0 | -7 | 21 | 177* | 169 | 52 | 107
COc1ccc(CCNC(=O)C(C)n2nc(C)c3c(C)n(-c4ccc(C)cc4)nc3c2=O)c(OC)c1 (stereo not drawn) | 102 | x | x | x | 8 | 98 | x | x | x
CN(C(=O)c1ccc2c(Cl)c3c(nc2c1)CCC3)c1ccccc1 | 110 | 19 | 1 | 37 | 17 | 99 | x | x | x
CCOC(=O)C(NCc1ccco1)(NC(=O)c1ccccc1)C(F)(F)F (stereo not drawn) | 133* | 1 | 0 | 13 | 5 | 130 | 108 | 4 | 106
COc1ccc(NC(=O)/C(C#N)=C/c2ncc([N+](=O)[O-])n2C)c(OC)c1 | 107 | x | x | x | 1 | 107 | x | x | x
COc1ccc(OC)c(NC(=O)C(=O)NNC(=O)c2cccs2)c1 | 98 | 0 | 0 | 3 | 13 | 113 | x | x | x
CC(C(=O)c1ccc(-c2ccccc2)cc1)[n+]1cccc(NC(=O)c2ccccc2)c1 (stereo not drawn) | 108 | x | x | x | 62* | 224* | 195 | 51 | 106
O=C(CN1CCN(S(=O)(=O)/C=C/c2ccccc2)CC1)NCC(F)(F)F | 98 | x | x | x | 1 | 98 | x | x | x
